Data set [1] can be described thus: Inhibition of PDE4 in human PBMC assessed as reduction in LPS-induced TNFalpha release after 18 hrs by quantitative ELISA. In general terms: In an ELISA, binding on a coated surface is turned into a signal by an enzyme label.
The nature of data set [2]: Drug level in human hepatocytes treated with 3, 5 -Dichloro-4-( (S)-2-(3 -(cyclopropylmethoxy)-4-(difluoromethoxy)phenyl)-2-(((S)-1-((3- (dimethylcarbamoyl)-phenyl)sulfonyl)pyrrolidine-2-carbonyl)oxy)ethyl)pyridine 1-Oxide at 10 uM after 60 mins by LC-MS/MS analysis. Format: ADME, cell-based, Hepatocyte. To be noted: 1 h. A digest of the protocol: (§1)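 Pooled mixed-sex cryopreserved human hepatocytes (1 million cells/mL) in Leibovitz L-15 at 37 °C, compound at 10 μM in duplicate. Sampled at 0 and 60 min. Protein-free supernatant evaporated under nitrogen, reconstituted in mobile phase and analysed by LC−MS/MS. Cell-free medium incubation for 60 min as control.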

Data set [3] is described as follows: Drug level in human hepatocytes treated with 3, 5-Dichloro-4-((S)-2-(3-(cyclopropylmethoxy)-4-(difluoromethoxy)phenyl)-2-((S)-3-(3-(dimethylcarbamoyl)-phenylsulfonyl)thiazolidine-2-carbonyloxy)ethyl)pyridine 1-Oxide at 10 uM after 60 mins by LC-MS/MS analysis. Format: ADME, cell-based, Hepatocyte. The settings on record: 1 h. The method in brief: as §1
Data set [4] can be described thus: Inhibition of PDE4 in human U937 cell lysates assessed as residual cAMP after 2.5 mins by LANCE assay.
A short description of data set [5]: Apparent permeability across basolateral to apical side in human Caco2 cells at 10 uM after 2 hrs by LC-MS/MS analysis. To be noted: Caco-2. Format: ADME, cell-based. (Caco-2 monolayers are a common model of the intestinal barrier.)
The nature of data set [6]: Metabolic stability in human lung S9 fraction assessed as compound remaining at 1 uM measured after 60 mins in presence of NADPH by LC-MS/MS analysis. It counts as ADME. To be noted: read-out: Stability.
Data set [7] is described as follows: Intrinsic clearance in human hepatocytes assessed per million cells at 1 uM measured after 90 mins by LC-MS/MS analysis. Format: ADME, cell-based, Hepatocyte. To be noted: read-out: CLH. The method in brief: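 Compound at 1 μM with hepatocytes (1 million cells/mL) in Leibovitz L-15 at 37 °C, in duplicate. Sampled at 0, 10, 20, 30, 60 and 90 min, quenched with ice-cold acetonitrile, centrifuged, and unchanged compound measured by LC−MS/MS. Included 7-ethoxycoumarin and 7-hydroxycoumarin activity controls and cell-free medium controls.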

Data set [8] is described as follows: Protein binding in human plasma at 5 uM after 5 hrs by LC-MS/MS analysis. It counts as ADME, cell-free. The settings on record: read-out: PPB (converted).
Data set [9] is described as follows: Intrinsic clearance in human liver microsomes at 1 uM measured after 60 mins in presence NADPH by LC-MS/MS analysis. It counts as ADME, microsome. The settings on record: read-out: CLH. A digest of the protocol: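 Compound at 1 μM with human liver microsomes (0.8 mg protein/mL) in Dulbecco's buffer pH 7.4, 1 mM NADPH, 37 °C, in duplicate. Sampled at 0, 5, 10, 20, 30 and 60 min, quenched with ice-cold acetonitrile, and unchanged compound measured by LC−MS/MS. No-NADPH controls; midazolam (1 μM) as phase I control.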
For orientation: Liver microsomes are vesicles of endoplasmic reticulum, rich in cytochrome P450 enzymes.

Data set [10] in a line: Metabolic stability in human plasma assessed as compound remaining at 1 uM measured after 60 mins in presence of NADPH by LC-MS/MS analysis. It counts as ADME, cell-free. The settings on record: read-out: Stability.
Data set [11] in a line: Apparent permeability across apical to basolateral side in human Caco2 cells at 10 uM after 2 hrs by LC-MS/MS analysis. The settings on record: Caco-2. Format: ADME, cell-based.
In data set [12] the test system is Rattus norvegicus. Description: Anti-inflammatory activity in OVA-induced airway inflammation Brown Norway rat model assessed inhibition of eosinophils recruitment in bronchoalveolar lavage fluid administered intratracheally as powder formulation 2 hrs before aerosolized OVA challenge measured at 24 hrs post aerosolized OVA challenge. Format: functional. A digest of the protocol:
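Male Brown Norway rats sensitized i.p. with OVA (1 mg/rat) plus Al(OH)3 (100 mg/rat) in saline on 3 consecutive days. Challenged 2–3 weeks later with nose-only 1% OVA aerosol for 30 min. Lactose-blended dry powder (10 mg/kg total powder) insufflated intratracheally; dose taken from needle weight difference. BAL with 3 × 4 mL HBSS/EDTA/HEPES at 24 h; total and differential counts by automated counter. ED50 from fitted dose–response curve.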

Data on 6 compounds can be found in ChEMBL document CHEMBL4024768, “Discovery and Optimization of Thiazolidinyl and Pyrrolidinyl Derivatives as Inhaled PDE4 Inhibitors for Respiratory Diseases” (J Med Chem, 2017).

As usually defined, the IC50 is the concentration at which inhibition is half-maximal. As for `CN(C)C(=O)c1cccc(S(=O)(=O)N2CCC[C@H]2C(=O)O)c1`, the IC50 in data set [1] was over 1000 nM. In addition, the Drug metabolism entry in data set [2] is recorded as “Metabolite_Detected”.
For the compound `[O-][n+]1cc(Cl)c(C[C@H](O)c2ccc(OC(F)F)c(OCC3CC3)c2)c(Cl)c1`, the IC50 in data set [1] is 480 nM. In addition, the Drug metabolism entry in data set [2] and in data set [3] was “Metabolite_Detected” each time.
For `CN(C)C(=O)c1cccc(S(=O)(=O)N2CCS[C@H]2C(=O)O[C@@H](Cc2c(Cl)c[n+]([O-])cc2Cl)c2ccc(OC(F)F)c(O)c2)c1` (relative stereo), the IC50 in [1] was 1.95 nM; in data set [4], 0.183 to 1.95 nM. For the same compound, the Drug metabolism entry in data set [3] is recorded as “Metabolite_Detected”.
Usually Papp B→A stands for the apparent permeability from the basolateral to the apical side of a cell layer. What is called Papp A→B is how fast a substance crosses the layer from the apical side. For the compound `CN(C)C(=O)c1cccc(S(=O)(=O)N2CSC[C@H]2C(=O)O[C@@H](Cc2c(Cl)c[n+]([O-])cc2Cl)c2ccc(OC(F)F)c(OCC3CC3)c2)c1`, in data set [5], the Papp B→A at 2 h, 10 µM came to 4.46 ×10⁻⁶ cm/s. Further, the IC50 worked out at 0.035 nM in data set [1] and 0.055 nM in data set [4]. In addition, the remaining at 1 h, 1 µM in [6] was determined as 52.1%; in data set [10], 94%. Moreover, the hepatocyte CLint at 1 µM in [7] amounted to 25.9 µL/min/1e6 cells. Besides, the fraction unbound at 5 h, 5 µM in data set [8] is 0.0017. Moreover, the microsomal CLint at 1 µM in [9] came out at 268 µL/min/mg. Moreover, the Papp A→B at 2 h, 10 µM in data set [11] stood at 2.8 ×10⁻⁶ cm/s.
Turning to `CNC(=O)c1cc(S(=O)(=O)N2CCS[C@H]2C(=O)O[C@@H](Cc2c(Cl)c[n+]([O-])cc2Cl)c2ccc(OC(F)F)c(OCC3CC3)c2)cn1C` (relative stereo), in data set [5], the Papp B→A at 2 h, 10 µM came to 18.3 ×10⁻⁶ cm/s. Besides, the IC50 in data set [1] turned out to be 0.03 nM; in [4], 0.025 nM. The remaining at 1 h, 1 µM in data set [6] was 63.5%; in [10], 100%. The hepatocyte CLint at 1 µM in data set [7] was 47.6 µL/min/1e6 cells. The fraction unbound at 5 h, 5 µM in data set [8] is 0.0016. For the same compound, the microsomal CLint at 1 µM in data set [9] worked out at 202 µL/min/mg. In addition, the Papp A→B at 2 h, 10 µM in data set [11] came out at 1.26 ×10⁻⁶ cm/s.
By ED50 is commonly meant the midpoint of the dose-response relation. Low readings indicate an effect at a small dose, high ones a need for a large dose. `CCCC1O[C@@H]2C[C@H]3[C@@H]4CCC5=CC(=O)C=C[C@]5(C)[C@H]4[C@@H](O)C[C@]3(C)[C@]2(C(=O)CO)O1` (stereo partly drawn) [BUDESONIDE]: the inhibition result in data set [12] was “Dose-dependent effect”. This compound also gave an ED50 in [12] (inhaled or nasal) of 0.04 µmol/kg.
